Measurements published in ChEMBL document CHEMBL4513216, “Probing the Open Global Health Chemical Diversity Library for Multistage-Active Starting Points for Next-Generation Antimalarials” (ACS Infect Dis, 2020).

Test: Toxicity liver stage against HepG2, at 10uM
Assay type: cell-based
Design: test concentration 10 uM, cell line HepG2-A16-CD81EGFP
Conditions: human, HepG2-A16-CD81EGFP cells; read-out: INHIBITION
Outline: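 Uninfected HepG2-A16-CD81EGFP cells, 3 × 10^3 per well, 1536-well, plated on prespotted compound at 10 μM final, parasite-free screening media added to match infected plates; puromycin 10 μM positive, DMSO 0.5% negative; run in parallel with 48 h PbLuc assay at 37 °C, 5% CO2; viability by CellTiter-Glo luminescence, normalized to controls.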

Row | Compound | cytotoxicity at 10 µM
1 | Clc1cnccc1NCc1cccc(COC2CCOCC2)c1 | 53.9%
2 | O=C(c1ccc(-c2cc[nH]n2)cc1)N1CC[C@H](CO)[C@H](O)C1 | 4.52%
3 | CCC(CC(=O)NS(=O)(=O)C(C)C)c1ccccc1 (stereo not drawn) | -49.1%
4 | Cc1cc(N(C)Cc2c(C)noc2C)n2nc(C)c(C)c2n1 | 5.44%
5 | Cc1cccc(OCCNC(=O)Cn2ccc(C)cc2=O)c1 | -1.63%
6 | CCOCc1ccc(CNC(=O)N2CCC(C(N)=O)C2)cc1 (stereo not drawn) | -11.4%
7 | COCCN1CC(C(=O)N(C)Cc2ccc(Cl)s2)CC1=O (stereo not drawn) | 8.69%
8 | CC(C)(C)N1CC(C(=O)N2CC(Oc3ccc(F)cc3)C2)CC1=O (stereo not drawn) | 1.88%
9 | Cc1cc(CN(C)C(=O)NCc2ccco2)no1 | 1.58%
10 | CN(Cc1cnn(C)c1)CC(O)c1ccc2c(c1)OCCCO2 (stereo not drawn) | 2.85%
11 | CN1CCC(n2cc3nc(N)[nH]cc-3c2=O)CC1 | 8.6%
12 | NC(=O)CC1CCN(CC(O)c2ccc(Br)cc2)CC1 (stereo not drawn) | -7.74%
13 | Cc1nn(C)c(N2CCCN(C)CC2)c1CNC(=O)CC1CCCC1 | -7.43%
14 | c1ccc2nc(N3CCOC(Cn4cccn4)C3)cnc2c1 (stereo not drawn) | -9.86%
15 | CNC(=O)c1nc(CC(=O)Nc2cccc(C(F)(F)F)c2)no1 | -6.96%
16 | N#Cc1ccc(NC2CCN(CC(F)F)CC2)c(F)c1 | -5.3%
17 | CC(c1ccc(F)cc1F)N1CCN(CCC(=O)NC(N)=O)CC1 (stereo not drawn) | -8.58%
18 | CN1N=C(C(=O)N2CCCC(n3cccn3)C2)CCC1=O (stereo not drawn) | -19%
19 | Cc1occc1C(=O)N1CCC2(CC1)CC(c1cccnc1)C(=O)N2C (stereo not drawn) | -7.09%
20 | CN(C)C(=O)c1cccc(CNc2ccc(C#N)cn2)c1 | -4.73%
21 | O=C(N[C@@H]1CNCCC[C@H]1O)c1ccc(OCCN2CCOCC2)cc1 | 3.11%
22 | Cn1nc2c(cc1=O)CN(CCCOc1ccc(C#N)cc1)CC2 | 22.9%
23 | O=c1n(CCNc2cccc3ccccc23)nc2ccccn12 | 0.392%

Row | Compound | cytotoxicity at 10 µM
24 | Cc1nn(C)c(C)c1C1CCCN1C(=O)CCNS(C)(=O)=O (stereo not drawn) | -26%
25 | Cc1ccc(C(=O)N2C[C@H]3CCC[C@@]3(COCc3cccnc3)C2)s1 | 3.24%
26 | CNC(=O)CS(=O)(=O)C1CCN(S(=O)(=O)c2cccc(Cl)c2C)CC1 | 4.73%
27 | O=C1C[C@@H]2CC[C@H](CN1)N2C1CCSCC1 | 0.915%
28 | CC(C)S(=O)(=O)NC(=O)c1cc(-c2cccc(Cl)c2)no1 | 10%
29 | CC(C)(C)S(=O)(=O)c1ccc(N2CCN(c3ccccn3)CC2)nn1 | -3.3%
30 | CC(C)c1nnc(CNCC2CCCN2c2cccnn2)o1 (stereo not drawn) | 1.05%
31 | CCOc1ncccc1CNc1nnc(C)c(C)c1C#N | -12.1%
32 | Cc1ccccc1CN(CCN(C)C)Cc1ncc[nH]1 | -7.11%
33 | CC(C)(C)C(=O)NCCC(=O)NC(C)(C)c1ccc2c(c1)OCCO2 | -1.22%
34 | CC(C)n1cccc1C(=O)N1CC[C@@H](NC(=O)c2ccccn2)[C@H](O)C1 | 2.35%
35 | CC(C)NC(=O)N1CCC2(CC1)NC(=O)CC2c1ccncc1 (stereo not drawn) | -2.94%
36 | COc1ccc(C(=O)N(C)Cc2nnc3ccccn23)cc1 | 3.45%
37 | Cc1n[nH]c(C2CN(Cc3csc(C4CC4)n3)CCO2)n1 (stereo not drawn) | -0.18%
38 | CC(C)c1noc(CN(Cc2ccccc2)C2CC2)n1 | 0.563%
39 | CN(CC1(O)CCCN(c2ccccn2)C1)C(=O)CC1CCOCC1 (stereo not drawn) | -5.44%
40 | CN(C)c1ccc(C(=O)N2CCCC2c2ccc(Cl)cc2)cc1 (stereo not drawn) | 1.21%
41 | Cc1ccc(C(N)c2cccs2)cc1 (stereo not drawn) | -0.367%
42 | O=C(Nc1ccccc1F)C1=NN(c2ccccc2)C(=O)CN1 | -13.2%
43 | O=C(c1ccncc1F)N1CCCC(c2nccn2CC2CCC2)C1 (stereo not drawn) | 5.94%
44 | CCN(Cc1cc(F)c(OC)c(Cl)c1)Cc1nc(COC)no1 | 3.98%
45 | CN(C(=O)Cn1nnnc1C(C)(C)C)c1ccccc1 | -48.4%
46 | O=C1CC(c2ccncc2)C2(CCN(CCc3ccccc3)CC2)N1 (stereo not drawn) | -1.58%

Row | Compound | cytotoxicity at 10 µM
47 | O=C(NCCCc1cccs1)N1CCCCC1CCO (stereo not drawn) | 6.06%
48 | CN(C)CCNC(=O)c1cc2n(n1)CCN(C(=O)CC(C)(C)C)C2 | -1.85%
49 | Cc1cnc(N2CCCC(c3ccccc3)C2)nc1-c1ncnn1C (stereo not drawn) | -1.79%
50 | COc1ccccc1C(=O)N1CC(=O)N(C2CCCCC2)CC(O)C1 (stereo not drawn) | -3.09%
51 | C=C(C)COCCNC(=O)C1CCCN1C(C)=O (stereo not drawn) | -10.7%
52 | CNC(=O)C1CCCN(C(=O)OC)C1 (stereo not drawn) | -6.06%
53 | Cc1nc(CN(C)Cc2cc3c(cc2OC(F)F)OCO3)cs1 | 8.68%
54 | COCCN1CCCN(C(=O)NC(C)Cn2cccn2)CC1 (stereo not drawn) | -9.39%
55 | CC(C(=O)NCc1ccc(N2CCCCC2)nc1)S(C)(=O)=O (stereo not drawn) | -8.81%
56 | Cc1ccc(C(=O)N2CC[C@@H]3[C@H]2CCC(=O)N3CCN(C)C)cn1 | -0.726%
57 | c1cnnc(N2CCCC(NCc3nc(-c4ccsc4)no3)C2)c1 (stereo not drawn) | 7.79%
58 | Cc1cc(CCC(=O)N2CCOCC2)ccc1Br | 12.5%
59 | CCCNC(=O)NC(=O)CN1CCN(Cc2nccn2CC)CC1 | -14.3%
60 | O=C(c1cccnc1)N(Cc1ccncc1)C1CC1 | 8.32%
61 | Cc1nc(CCN)cc(N(C)Cc2nc3ccc(F)cc3[nH]2)n1 | -0.581%
62 | O=C(Nc1cccc(Cn2cccn2)c1)N1CCCC(N2CCCC2)C1 (stereo not drawn) | 4.13%
63 | CC(C)NC(=O)c1ccc2c(c1)C(c1nc[nH]n1)CN2C (stereo not drawn) | -141%
64 | CCCOCC1CCN(C(=O)c2cnc(-c3cccnc3)nc2O)C1 (stereo not drawn) | -2.55%
65 | CS(=O)(=O)N1CC[C@H]2[C@H](C[C@@H](Cn3cncn3)N2CC2CC2)C1 | -6.25%
66 | CC(Cn1cncn1)NCc1ccc2nonc2c1 (stereo not drawn) | 3.05%
67 | CN1CCCN(c2nc(C3CCCC3)nc3c2cnn3C)CC1 | -3.9%
68 | Cn1cc(-c2nnc3sc(C4CCC4)nn23)cn1 | -13%
69 | Cc1nn(C)c(C)c1CC(C)NC(=O)NCc1ccoc1C (stereo not drawn) | 0.43%

Row | Compound | cytotoxicity at 10 µM
70 | CCCc1n[nH]c(C2CN(C(=O)Cn3ccccc3=O)CCO2)n1 (stereo not drawn) | -1.33%
71 | CN1CCCCCC1C(=O)NCCCn1ncc2ccccc21 (stereo not drawn) | -1.43%
72 | COc1cccc(C2CCCN2Cc2nnnn2C2CC2)c1 (stereo not drawn) | 4.17%
73 | Cc1cc(C)c(CNC(=O)NCc2nnc3n2CCCC3)c(=O)[nH]1 | -5.34%
74 | CN(C)c1cc(N2CCN(c3ccccn3)CC2)ncn1 | -2.71%
75 | Cc1ccc(NC(=O)N2CCCC(O)(CO)CC2)cc1Cl (stereo not drawn) | 1.96%
76 | COc1c(CNCc2ccccc2-n2ccnc2)c(C)nn1C | 18.7%
77 | CCc1nc(Cn2cncc(Br)c2=O)no1 | -11.8%
78 | O=C(c1cc[nH]n1)N1CCc2ncnc(N3CCSCC3)c2CC1 | -3.67%
79 | Cc1oc(C)c(C(=O)NCc2cccnc2)c1C | 5.19%
80 | CC(CO)NS(=O)(=O)c1cccc(C(C)C)c1 (stereo not drawn) | -20%
81 | CCOc1ccc(-c2ccnc(C3CC3)n2)cc1C(=O)O | -0.173%
82 | CCSc1cc(C(=O)NCc2ccccc2O)ccn1 | -3.81%
83 | OC(COCc1ccccc1)CN1CCC(Cn2cccn2)CC1 (stereo not drawn) | -1.49%
84 | CCCn1cnnc1CNC1CCSC1 (stereo not drawn) | -1.1%
85 | Cc1nn(C)c(N(C)C)c1CNCC(O)COc1ccccc1 (stereo not drawn) | -0.0582%
86 | CO[C@H]1CCN(Cc2cnn(C)c2)[C@@H]2CN(Cc3cccnc3)C[C@H]12 | -4.17%
87 | CNc1nccc(-c2cn(C)nc2C)n1 | -6.59%
88 | CC(C)C(Sc1nnc(NC2CC2)s1)C(=O)NCc1cccnc1 (stereo not drawn) | -5.49%
89 | CC(C)c1ocnc1C(=O)NC1(c2cccc(F)c2)CCOCC1 | 6.81%
90 | COc1ccc(C2(c3nc(-c4cccnc4)no3)CCOCC2)cc1 | 13.9%
91 | CC(C)C(=O)N1CCC(c2nc(O)cc(-c3ccncc3)n2)CC1 | -5.41%
92 | COc1cccc(C(=O)N2CCC3(CCC(=O)N(C(C)C)C3)CC2)c1C | -3.21%

Row | Compound | cytotoxicity at 10 µM
93 | O=C(O)C1(n2ccnc2)CCN(Cc2ccc3occc3c2)CC1 | -4.31%
94 | Cc1nc(-c2cccnc2)ncc1C(=O)N1CCC(c2ncc[nH]2)CC1 | 0.626%
95 | OC1CCN(c2cnnc3ccccc23)CC1 | -0.561%
96 | c1ccc(-c2nnc(CN3CCOC(Cn4cccn4)C3)o2)cc1 (stereo not drawn) | -2.48%
97 | Cc1nnc(SCCC(=O)N(C)Cc2c(F)cccc2Cl)[nH]1 | 1.69%
98 | CO[C@H]1CNC[C@@H]1NC(=O)c1cc(C)nc2c(C)cc(C)cc12 | 4.12%
99 | O=C(O)c1nc(SCc2ccc(F)cc2)ncc1Br | -3.11%
100 | Cc1nc(CN2CCCN(C(=O)c3ccn(C)c(=O)c3)CC2)cs1 | -12.7%
101 | C1CN(c2nc(C3CC3)ns2)CCS1 | -11.6%
102 | Cc1cc(N2CCCC(O)(CN(C)C(=O)CCN)C2)c2cnccc2n1 (stereo not drawn) | -1.49%
103 | COc1ccc(NC(=O)NC(C)c2nc[nH]n2)cc1Cl (stereo not drawn) | 0.0264%
104 | CN(Cc1ccsc1)C(=O)c1cc2c([nH]c1=O)CCCC2=O | -6.88%
105 | Cc1noc(C2CCC3(CCN(C(=O)C4=CCCCC4)CC3)O2)n1 (stereo not drawn) | -7.36%
106 | Cc1occc1CN(C)C(=O)Nc1ccc(=O)n(C)c1 | -53.5%
107 | Cc1ocnc1C(=O)N1CC[C@@]2(O)CCN(C(=O)N3CCCC3)C[C@H]2C1 | -7.96%
108 | CCN(CC)[C@@H]1CN(C(=O)c2ccc(C#N)cc2)[C@@H]2CCCO[C@H]12 | -151%
109 | Cc1[nH]c2cc(C3CCCCN3C(=O)C3CC3)nn2c(=O)c1C (stereo not drawn) | -5.34%
110 | N#Cc1cccc(N2CCC3(CCC(=O)N(CC4CCCO4)C3)CC2)n1 (stereo not drawn) | 4.11%
111 | COc1ccccc1OCCNC(=O)CN1CCc2cncnc2C1 | -15.6%
112 | O=C(c1cn(-c2ccc(F)cc2)nn1)N1CCCC(n2cccn2)C1 (stereo not drawn) | -3.56%
113 | Cc1ccc(C(CNC(=O)NCc2cc[nH]n2)N2CCOCC2)o1 (stereo not drawn) | -8.78%
